Measurements from ChEMBL document CHEMBL1146951, “Structure-guided identification of novel VEGFR-2 kinase inhibitors via solution phase parallel synthesis” (Bioorg Med Chem Lett, 2006).
Calls of active or inactive are those of the source. No cut-off for these calls is given here.

Key:
[1] = molecular target: T1, Vascular endothelial growth factor receptor 2 (Homo sapiens, UniProt P35968); test: Inhibition of VEGFR2 at 1 uM
Method in brief: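 Kinase activity of baculovirus-expressed human VEGFR2 enzyme.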

[2] = molecular target: Vascular endothelial growth factor receptor 3 (Homo sapiens) (UniProt P35916); test: Inhibition of VEGFR3 at 300 nM
Vascular endothelial growth factor receptor 3 (Homo sapiens), sequence (P35916 whole entry): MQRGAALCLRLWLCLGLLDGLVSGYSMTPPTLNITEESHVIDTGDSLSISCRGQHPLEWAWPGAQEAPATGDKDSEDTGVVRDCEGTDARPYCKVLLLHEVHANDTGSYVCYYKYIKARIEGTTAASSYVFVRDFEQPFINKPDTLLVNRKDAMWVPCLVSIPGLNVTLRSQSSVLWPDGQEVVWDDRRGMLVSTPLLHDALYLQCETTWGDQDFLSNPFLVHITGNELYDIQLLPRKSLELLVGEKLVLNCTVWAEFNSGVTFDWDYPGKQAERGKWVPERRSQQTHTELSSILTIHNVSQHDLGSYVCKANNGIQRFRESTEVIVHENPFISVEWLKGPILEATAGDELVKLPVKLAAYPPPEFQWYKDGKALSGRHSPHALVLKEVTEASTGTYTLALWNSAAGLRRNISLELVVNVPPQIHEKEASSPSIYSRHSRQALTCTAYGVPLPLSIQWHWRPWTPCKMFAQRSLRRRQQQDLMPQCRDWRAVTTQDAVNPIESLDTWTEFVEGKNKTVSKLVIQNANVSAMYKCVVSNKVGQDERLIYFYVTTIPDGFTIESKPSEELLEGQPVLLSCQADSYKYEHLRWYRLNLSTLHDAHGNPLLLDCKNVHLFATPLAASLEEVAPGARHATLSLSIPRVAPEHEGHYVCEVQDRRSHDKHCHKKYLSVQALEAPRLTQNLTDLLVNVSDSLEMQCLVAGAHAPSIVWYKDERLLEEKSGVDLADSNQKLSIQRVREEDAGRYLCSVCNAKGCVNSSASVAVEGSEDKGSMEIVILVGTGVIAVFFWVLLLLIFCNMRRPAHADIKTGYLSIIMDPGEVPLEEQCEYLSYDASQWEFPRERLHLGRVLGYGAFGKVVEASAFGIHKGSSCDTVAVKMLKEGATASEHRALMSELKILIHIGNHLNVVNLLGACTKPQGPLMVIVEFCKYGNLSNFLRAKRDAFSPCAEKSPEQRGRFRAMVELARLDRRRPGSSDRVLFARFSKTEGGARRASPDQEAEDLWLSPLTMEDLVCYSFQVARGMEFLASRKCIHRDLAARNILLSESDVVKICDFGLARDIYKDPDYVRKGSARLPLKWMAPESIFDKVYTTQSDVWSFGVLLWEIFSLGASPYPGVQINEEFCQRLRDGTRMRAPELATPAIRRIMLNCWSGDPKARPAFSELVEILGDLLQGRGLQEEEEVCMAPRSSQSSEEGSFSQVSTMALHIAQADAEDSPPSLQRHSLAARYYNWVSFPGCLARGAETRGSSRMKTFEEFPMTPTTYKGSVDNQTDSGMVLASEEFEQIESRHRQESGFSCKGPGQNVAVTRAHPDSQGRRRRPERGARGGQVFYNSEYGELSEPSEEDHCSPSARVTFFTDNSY

SVR = test: Antitumor efficacy against SVR cells in nude mice at 30 mg/kg, po; type: functional, organism-based; set-up: dose 30 mg/kg; conditions: Mus musculus
Method in brief: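 SVR murine angiosarcoma cells implanted in the right flank of female athymic nude mice. On day 5 post-implantation, once tumors were palpable, mice were randomized (n = 8–10). Dosing was 30 mg/kg/dose orally twice a day for 10 days in Tween:PG 1:1 vehicle. Tumor growth was compared with vehicle-treated controls.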

[3] = molecular target: Protein kinase C (PKC) (Homo sapiens) (UniProt O94806+P41743+P17252+P05129+Q05655+P05771+Q05513+Q02156+P24723+Q15139+Q04759); test: Inhibition of PKC at 1 uM; type: protein assay
[4] = molecular target: T2, Vascular endothelial growth factor receptor (Homo sapiens) (UniProt P17948+P35916+P35968); test: Inhibition of microvessel growth in rat aortic ring at 100 nM; type: functional, tissue-based; conditions: Aorta, target entry is the homologue from another species
T2 sequence (P17948 whole entry, looked up): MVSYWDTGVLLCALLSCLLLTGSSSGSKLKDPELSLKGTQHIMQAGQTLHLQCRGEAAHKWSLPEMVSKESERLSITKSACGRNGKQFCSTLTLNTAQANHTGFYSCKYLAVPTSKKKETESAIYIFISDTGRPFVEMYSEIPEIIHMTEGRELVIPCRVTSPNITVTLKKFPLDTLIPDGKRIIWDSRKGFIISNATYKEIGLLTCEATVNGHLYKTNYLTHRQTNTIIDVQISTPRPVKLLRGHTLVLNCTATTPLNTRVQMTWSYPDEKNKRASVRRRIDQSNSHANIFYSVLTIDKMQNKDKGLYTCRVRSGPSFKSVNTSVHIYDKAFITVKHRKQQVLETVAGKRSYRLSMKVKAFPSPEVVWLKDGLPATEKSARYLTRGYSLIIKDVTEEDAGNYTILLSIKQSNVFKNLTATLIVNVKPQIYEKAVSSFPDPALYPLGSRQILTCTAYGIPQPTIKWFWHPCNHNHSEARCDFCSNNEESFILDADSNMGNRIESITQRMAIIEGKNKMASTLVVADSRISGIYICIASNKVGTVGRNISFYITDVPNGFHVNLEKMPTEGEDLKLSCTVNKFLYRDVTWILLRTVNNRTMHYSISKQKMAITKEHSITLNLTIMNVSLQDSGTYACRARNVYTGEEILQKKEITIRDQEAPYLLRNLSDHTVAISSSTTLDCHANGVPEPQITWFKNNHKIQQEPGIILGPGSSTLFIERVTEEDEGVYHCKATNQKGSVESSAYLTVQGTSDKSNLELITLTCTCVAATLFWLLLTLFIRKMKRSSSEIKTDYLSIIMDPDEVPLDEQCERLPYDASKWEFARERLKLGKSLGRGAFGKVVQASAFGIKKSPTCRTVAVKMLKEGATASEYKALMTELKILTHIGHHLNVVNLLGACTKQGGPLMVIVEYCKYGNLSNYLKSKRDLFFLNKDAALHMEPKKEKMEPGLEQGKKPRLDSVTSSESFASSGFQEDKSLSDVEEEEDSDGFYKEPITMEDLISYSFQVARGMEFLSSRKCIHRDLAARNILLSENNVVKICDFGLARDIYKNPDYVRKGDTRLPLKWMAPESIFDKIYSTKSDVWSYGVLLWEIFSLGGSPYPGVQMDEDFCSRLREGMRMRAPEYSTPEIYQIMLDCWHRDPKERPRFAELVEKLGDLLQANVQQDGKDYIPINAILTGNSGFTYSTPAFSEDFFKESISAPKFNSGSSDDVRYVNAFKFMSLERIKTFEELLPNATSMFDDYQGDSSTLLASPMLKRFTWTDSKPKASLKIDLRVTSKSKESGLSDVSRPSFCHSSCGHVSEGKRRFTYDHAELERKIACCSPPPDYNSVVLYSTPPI
T2 sequence (P35916 whole entry, looked up): as the sequence (P35916 whole entry) above
T2 sequence (P35968 whole entry, looked up): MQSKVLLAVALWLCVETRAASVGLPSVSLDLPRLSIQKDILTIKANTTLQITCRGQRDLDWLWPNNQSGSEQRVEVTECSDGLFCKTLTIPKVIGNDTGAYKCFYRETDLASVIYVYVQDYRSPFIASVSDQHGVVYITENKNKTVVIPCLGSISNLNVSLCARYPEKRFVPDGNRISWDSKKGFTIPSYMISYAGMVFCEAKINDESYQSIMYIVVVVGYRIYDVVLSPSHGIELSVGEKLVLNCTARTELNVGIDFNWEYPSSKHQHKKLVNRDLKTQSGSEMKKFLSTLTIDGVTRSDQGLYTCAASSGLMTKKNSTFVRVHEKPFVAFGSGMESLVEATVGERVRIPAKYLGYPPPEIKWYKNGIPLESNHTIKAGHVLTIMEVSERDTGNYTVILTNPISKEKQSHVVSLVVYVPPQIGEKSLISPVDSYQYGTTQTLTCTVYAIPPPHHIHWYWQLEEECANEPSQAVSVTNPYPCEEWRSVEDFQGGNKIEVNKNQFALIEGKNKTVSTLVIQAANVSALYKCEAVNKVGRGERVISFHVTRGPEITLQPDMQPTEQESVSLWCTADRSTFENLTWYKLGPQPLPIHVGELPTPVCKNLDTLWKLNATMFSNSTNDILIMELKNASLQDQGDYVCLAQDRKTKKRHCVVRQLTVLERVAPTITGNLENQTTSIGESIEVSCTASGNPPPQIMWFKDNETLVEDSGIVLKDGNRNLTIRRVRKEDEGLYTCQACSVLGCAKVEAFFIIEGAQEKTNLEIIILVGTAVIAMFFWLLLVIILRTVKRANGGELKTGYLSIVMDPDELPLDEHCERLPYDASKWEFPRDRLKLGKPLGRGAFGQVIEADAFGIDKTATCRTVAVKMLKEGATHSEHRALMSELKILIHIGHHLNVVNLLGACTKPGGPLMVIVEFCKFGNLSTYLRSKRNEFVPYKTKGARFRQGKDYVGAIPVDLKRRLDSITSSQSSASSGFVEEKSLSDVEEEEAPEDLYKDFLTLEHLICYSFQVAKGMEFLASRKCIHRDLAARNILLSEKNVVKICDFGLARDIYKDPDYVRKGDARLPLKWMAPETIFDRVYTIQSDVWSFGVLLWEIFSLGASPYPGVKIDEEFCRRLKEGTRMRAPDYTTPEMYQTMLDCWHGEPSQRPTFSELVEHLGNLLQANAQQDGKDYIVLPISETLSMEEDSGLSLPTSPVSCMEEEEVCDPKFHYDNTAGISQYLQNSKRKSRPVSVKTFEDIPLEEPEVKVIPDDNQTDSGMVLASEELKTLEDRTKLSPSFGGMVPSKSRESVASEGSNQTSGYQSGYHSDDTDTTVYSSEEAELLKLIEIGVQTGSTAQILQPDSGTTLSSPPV
Method in brief: (§1)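 Rat aortic ring explants were cultured in serum-free collagen gel in serum-free MCDB 131 medium without exogenous VEGF. Microvessel sprouting was scored at peak growth (day 8) as percent inhibition relative to untreated controls. n = 8 replicates per concentration; inter-assay variability <10%. Statistics by Student Newman–Keuls test.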

[5] = molecular target: Cyclin-dependent kinase 1/cyclin B1 (Homo sapiens, UniProt P06493); test: Inhibition of CDK1/CyclinB1; type: protein-complex assay
Cyclin-dependent kinase 1/cyclin B1, sequence (P06493 whole entry): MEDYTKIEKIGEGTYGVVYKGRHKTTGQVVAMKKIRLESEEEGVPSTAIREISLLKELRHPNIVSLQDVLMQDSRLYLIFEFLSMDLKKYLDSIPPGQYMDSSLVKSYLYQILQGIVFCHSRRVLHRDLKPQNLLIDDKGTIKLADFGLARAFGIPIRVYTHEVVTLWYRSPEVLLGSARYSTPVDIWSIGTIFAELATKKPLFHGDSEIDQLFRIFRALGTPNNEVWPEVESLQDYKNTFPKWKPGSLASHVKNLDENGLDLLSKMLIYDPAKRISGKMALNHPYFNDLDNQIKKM
Cyclin-dependent kinase 1/cyclin B1, sequence (P14635 whole entry, further chain): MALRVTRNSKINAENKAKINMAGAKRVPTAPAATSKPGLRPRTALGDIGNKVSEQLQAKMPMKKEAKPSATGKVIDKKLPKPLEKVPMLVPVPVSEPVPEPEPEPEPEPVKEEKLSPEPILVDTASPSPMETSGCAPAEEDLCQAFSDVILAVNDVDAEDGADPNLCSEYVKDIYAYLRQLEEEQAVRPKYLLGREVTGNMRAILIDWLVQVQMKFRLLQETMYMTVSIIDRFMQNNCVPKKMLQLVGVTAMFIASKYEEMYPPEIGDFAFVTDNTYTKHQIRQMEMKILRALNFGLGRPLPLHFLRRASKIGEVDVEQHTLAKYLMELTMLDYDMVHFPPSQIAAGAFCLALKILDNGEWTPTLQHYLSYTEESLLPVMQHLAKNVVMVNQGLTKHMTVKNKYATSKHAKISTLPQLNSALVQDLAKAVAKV

[6] = molecular target: T2, Vascular endothelial growth factor receptor (Homo sapiens); test: Inhibition of microvessel growth in rat aortic ring at 400 nM; type: functional, tissue-based; conditions: Aorta, target entry is the homologue from another species; method in brief: as §1
[7] = molecular target: T1, Vascular endothelial growth factor receptor 2; test: Inhibition of VEGFR2
[8] = molecular target: T2, Vascular endothelial growth factor receptor (Homo sapiens); test: Inhibition of microvessel growth in rat aortic ring at 4 nM; type: functional, tissue-based; conditions: Aorta, target entry is the homologue from another species; method in brief: as §1
[9] = molecular target: High affinity nerve growth factor receptor (Homo sapiens) (UniProt P04629); test: Inhibition of TrkA at 1 uM
[10] = molecular target: Vascular endothelial growth factor receptor 1 (Homo sapiens) (UniProt P17948); test: Inhibition of VEGFR1 at 300 nM
Vascular endothelial growth factor receptor 1 (Homo sapiens), sequence (P17948 whole entry): as the sequence (P17948 whole entry, looked up) above

[11] = molecular target: T2, Vascular endothelial growth factor receptor (Homo sapiens); test: Inhibition of microvessel growth in rat aortic ring at 40 nM; type: functional, tissue-based; conditions: Aorta, target entry is the homologue from another species; method in brief: as §1

T1 sequence (P35968 whole entry): as the sequence (P35968 whole entry, looked up) above

Row | Structure (SMILES) | inhibition [1] | inhibition [2] | Activity (SVR) | inhibition [3] | inhibition [4] | IC50 [5] | inhibition [6] | IC50 [7] | inhibition [8] | inhibition [9] | inhibition [10] | inhibition [11]
1 | Cn1cc(/C=C2\C(=O)N(c3ccccc3)N=C2c2cnccn2)c2ccccc21 | 23% | – | – | – | – | – | – | – | – | – | – | –
2 | Cn1cc(/C=C2\C(=O)NN=C2c2nccs2)c2cc3c(cc21)OCO3 | – | 63% | Active | 13% | 75% | > 100000 nM | 90% | 32 nM | 55% | 44% | 25% | 66%
3 | Cn1cc(CC2C(=O)NN=C2c2nccs2)c2ccccc21 (stereo not drawn) | 5% | – | – | – | – | – | – | – | – | – | – | –
